The target in experiment [1] is T1, 3-phosphoinositide-dependent protein kinase 1 (Homo sapiens, UniProt O15530).
T1 sequence (O15530 whole entry): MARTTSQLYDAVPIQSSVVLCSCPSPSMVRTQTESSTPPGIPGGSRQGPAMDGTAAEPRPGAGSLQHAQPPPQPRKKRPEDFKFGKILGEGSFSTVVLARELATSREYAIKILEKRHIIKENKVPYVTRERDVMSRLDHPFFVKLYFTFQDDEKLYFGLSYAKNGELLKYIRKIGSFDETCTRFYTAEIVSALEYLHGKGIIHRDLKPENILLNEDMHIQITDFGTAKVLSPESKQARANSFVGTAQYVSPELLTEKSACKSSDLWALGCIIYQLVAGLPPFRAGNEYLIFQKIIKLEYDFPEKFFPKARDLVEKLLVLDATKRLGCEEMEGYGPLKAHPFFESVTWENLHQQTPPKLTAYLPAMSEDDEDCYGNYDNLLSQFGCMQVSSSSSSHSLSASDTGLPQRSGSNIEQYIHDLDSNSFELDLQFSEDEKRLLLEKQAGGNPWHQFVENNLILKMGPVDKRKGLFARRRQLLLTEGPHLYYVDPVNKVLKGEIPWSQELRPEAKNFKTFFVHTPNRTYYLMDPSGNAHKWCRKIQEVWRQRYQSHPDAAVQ
Kind of experiment: (§1) Inhibition of PDK1.

Experiment [2] has as its target Cyclin-dependent kinase 2 (Homo sapiens, UniProt P24941). The experiment can be described thus: Inhibition of CDK2.
The next experiment concerns A2780. Kind of experiment: Cytotoxicity against human A2780 cells after 72 hrs by Cell titer-glo assay. The format is functional. A digest of the protocol:
(§2)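 A2780 cells were grown in RPMI-1640 and MCF7 cells in MEM, each with heat-inactivated 10% fetal calf serum. Cells were seeded at 2500–5000 cells/well, treated with compound after 24 h, and incubated 72 h at 37 °C under 5% CO₂. Lysed-well ATP content, read by thermostable firefly luciferase, measured viable cells. IC₅₀ came from percent growth versus untreated control.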
For orientation: ATP-based viability assays read luminescence as a measure of living cells.

Another experiment concerns MCF7. Kind of experiment: Cytotoxicity against human MCF7 cells after 72 hrs by Cell titer-glo assay. It counts as functional. The procedure, abridged: as §2
Experiment [3] concerns the target T2, 3-phosphoinositide-dependent protein kinase 1 (Homo sapiens) (UniProt O15530).
T2 sequence (whole entry): T1 sequence (O15530 whole entry)
Described as §1.

The target of experiment [4] is T3, Aurora kinase A (Homo sapiens) (UniProt O14965).
T3 sequence (whole entry): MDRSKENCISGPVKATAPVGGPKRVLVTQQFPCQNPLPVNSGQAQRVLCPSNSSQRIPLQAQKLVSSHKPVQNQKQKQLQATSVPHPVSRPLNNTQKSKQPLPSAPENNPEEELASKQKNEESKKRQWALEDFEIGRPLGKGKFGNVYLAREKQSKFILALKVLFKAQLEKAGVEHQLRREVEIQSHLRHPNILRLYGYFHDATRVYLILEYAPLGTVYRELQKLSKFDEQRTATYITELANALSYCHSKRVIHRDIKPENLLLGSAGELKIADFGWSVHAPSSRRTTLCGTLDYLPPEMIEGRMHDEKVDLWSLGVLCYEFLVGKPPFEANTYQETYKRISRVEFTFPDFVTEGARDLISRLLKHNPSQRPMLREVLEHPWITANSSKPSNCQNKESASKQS
Kind of experiment: Inhibition of aurora A at 40 nM.

The target in experiment [5] is Aurora kinase B (Homo sapiens) (UniProt Q96GD4). The experiment can be described thus: Inhibition of aurora B at 100 nM.

The source made the active and inactive calls. The calls are words filed in the database; no cut-off is given here. Where only a bound is given, the exact number is not on record here.

The IC50 is the concentration that inhibits the measured activity by half.

Aurora kinase B (Homo sapiens), sequence (Q96GD4 whole entry): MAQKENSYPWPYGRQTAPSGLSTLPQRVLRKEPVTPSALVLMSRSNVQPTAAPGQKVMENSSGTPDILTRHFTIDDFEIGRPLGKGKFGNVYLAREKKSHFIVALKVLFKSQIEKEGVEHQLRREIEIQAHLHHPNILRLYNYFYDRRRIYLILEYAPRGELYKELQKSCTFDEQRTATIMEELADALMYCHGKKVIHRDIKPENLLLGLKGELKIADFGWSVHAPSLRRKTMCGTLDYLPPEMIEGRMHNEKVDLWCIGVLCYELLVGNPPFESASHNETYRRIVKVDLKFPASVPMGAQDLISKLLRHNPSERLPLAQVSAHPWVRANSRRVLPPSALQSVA

On to `NCCCn1nc(C(N)=O)c2c1-c1nc(Nc3ccccc3)ncc1CC2`, for which the IC50 in experiment [1] stood at 36 nM; in experiment [2] it was 1 nM. The Activity came to 0.12 µM with A2780 and 0.14 µM in the experiment with MCF7.
As to `Cc1cc(CNC(=O)c2nn(C)c3c2CCc2cnc(Nc4ccc(N5CCN(C)CC5)cc4)nc2-3)ccn1`, the IC50 in experiment [3] was 713 nM; in experiment [2] it was 319 nM. Also, the Activity in the experiment on A2780 is 0.17 µM; with MCF7, 4.91 µM.
Consider `Cc1cc(CNC(=O)c2nn(CCCN)c3c2CCc2cnc(Nc4cccc(CC(=O)N(C)C)c4)nc2-3)ccn1` [NERVIANO], for which the inhibition result in experiment [4] and in experiment [5] was “Active” each time. For the same molecule, the IC50 in experiment [1] stood at 85 nM; in experiment [2], 500 nM. The Activity in the experiment on A2780 was 5.9 µM; in the experiment with MCF7, over 10 µM.
Regarding `NC(=O)Cn1nc(C(N)=O)c2c1-c1nc(Nc3ccccc3)ncc1CC2`, the IC50 in experiment [1] came out at 2740 nM; in experiment [2] it was 10 nM. Further, the Activity in the experiment with A2780 was determined as 2.71 µM; with MCF7 it was 6 µM.
In turn, `NC(=O)c1nn(CC2CCNCC2)c2c1CCc1cnc(Nc3ccccc3)nc1-2` yielded an IC50 in experiment [2] of 12 nM. Moreover, the Activity with A2780 was determined as 0.51 µM; in the experiment with MCF7 it was 1.36 µM.

For the origin of these results see ChEMBL document CHEMBL1177807, “Structure-based optimization of potent PDK1 inhibitors” (Bioorg Med Chem Lett, 2010).
